Experimental data published in ChEMBL document CHEMBL1137756, “Induction of apoptosis promoted by Bang52; a small molecule that downregulates Bcl-x(L)” (2009).
Activity calls are given as the source filed them. No cut-off for these calls is given here.

Experiments:
Format in all cases: functional, cell-based
[1] = system: TK6; assay: Cytotoxicity against human TK6 cells expressing wild type p53
[2] = Cell cycle arrest in human TK6 cells expressing wild type p53 assessed as accumulation at sub-G0/G1 phase after 72 hrs by flow cytometry
In short: (§1)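 Cells exposed 72 h to vehicle or compound (0.1 μM doxorubicin or 25 μM others) and harvested. Washed twice in ice-cold PBS, then resuspended in hypotonic solution (50 μg/ml propidium iodide, 25 μg/ml RNase, 0.1% sodium citrate, 0.1% Triton X-100) and held 1.5 h at 4°C in the dark. Flow cytometry at 10,000 events per histogram; cell death taken as the sub-G0/G1 fraction.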

[3] = system: WTK1; assay: Induction of apoptosis in human WTK1 cells expressing p53 M237I mutant assessed as increase in PARP cleavage at 0.1 uM after 8 hrs by Western blot analysis
In short: (§2)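 Exposure for 8 h to vehicle, 0.1 μM doxorubicin or 25 μM test agents, followed by protein extraction. Western blots probed for cleaved PARP, caspase-3 and β-actin as loading reference.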

[4] = system: NH32; assay: Induction of apoptosis in p53 deficient human NH32 cells assessed as decrease in pro-caspase 3 level at 0.1 uM after 8 hrs by Western blot analysis; in short: as §2
[5] = system: TK6; assay: Induction of p53 phosphorylation at Ser15 in human TK6 cells expressing wild type p53 at 0.1 uM after 8 hrs by Western blot analysis
In short: (§3)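 Exposure for 8 h to vehicle, 0.1 μM doxorubicin or 25 μM test agents, followed by protein extraction. Western blots probed for total p53, phospho-p53 (Ser15), p21cip1/Waf1 and β-actin.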

[6] = Cell cycle arrest in human WTK1 cells expressing p53 M237I mutant assessed as accumulation at sub-G0/G1 phase at 0.1 uM after 72 hrs by flow cytometry; in short: as §1
[7] = system: WTK1; assay: Induction of apoptosis in human WTK1 cells expressing p53 M237I mutant assessed as increase in cleaved caspase 3 level at 0.1 uM after 8 hrs by Western blot analysis; in short: as §2
[8] = system: TK6; assay: Induction of apoptosis in human TK6 cells expressing wild type p53 assessed as increase in cleaved caspase 3 level at 0.1 uM after 8 hrs by Western blot analysis; in short: as §2
[9] = system: WTK1; assay: Induction of p53 phosphorylation at Ser15 in human WTK1 cells expressing p53 M237I mutant at 25 uM after 8 hrs by Western blot analysis
In short: (§4)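 TK6 and WTK1 cells (NH32 also run) treated 8 h at 25 μM, vehicle or doxorubicin 0.1 μM. Extracts immunoblotted for p53, phospho-p53 (Ser15), p21cip1/Waf1 and β-actin.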

[10] = system: NH32; assay: Induction of apoptosis in p53 deficient human NH32 cells assessed as increase in cleaved caspase 3 level at 0.1 uM after 8 hrs by Western blot analysis; in short: as §2
[11] = system: TK6; assay: Induction of apoptosis in human TK6 cells expressing wild type p53 assessed as decrease in pro-caspase 3 level at 0.1 uM after 8 hrs by Western blot analysis; in short: as §2
[12] = system: NH32; assay: Induction of apoptosis in p53 deficient human NH32 cells assessed as increase in PARP cleavage at 0.1 uM after 8 hrs by Western blot analysis; in short: as §2
[13] = system: WTK1; assay: Induction of apoptosis in human WTK1 cells expressing p53 M237I mutant assessed as decrease in pro-caspase 3 level at 0.1 uM after 8 hrs by Western blot analysis; in short: as §2
[14] = Cell cycle arrest in human TK6 cells expressing wild type p53 assessed as accumulation at sub-G0/G1 phase at 0.1 uM after 72 hrs by flow cytometry; in short: as §1
[15] = system: TK6; assay: Induction of p53 phosphorylation at Ser15 in human TK6 cells expressing wild type p53 at 25 uM after 8 hrs by Western blot analysis; in short: as §4
[16] = system: WTK1; assay: Induction of p53 transcriptional activity in human WTK1 cells expressing p53 M237I mutant assessed as p21-Cip1/Waf1 expression at 25 uM after 8 hrs by Western blot analysis; in short: as §4
[17] = system: TK6; assay: Induction of p53 transcriptional activity in human TK6 cells expressing wild type p53 assessed as p21-Cip1/Waf1 expression at 0.1 uM after 8 hrs by Western blot analysis; in short: as §3
[18] = system: WTK1; assay: Induction of p53 phosphorylation at Ser15 in human WTK1 cells expressing p53 M237I mutant at 0.1 uM after 8 hrs by Western blot analysis; in short: as §3
[19] = system: TK6; assay: Induction of apoptosis in human TK6 cells expressing wild type p53 assessed as increase in PARP cleavage at 0.1 uM after 8 hrs by Western blot analysis; in short: as §2
[20] = system: TK6; assay: Induction of p53 transcriptional activity in human TK6 cells expressing wild type p53 assessed as p21-Cip1/Waf1 expression at 25 uM after 8 hrs by Western blot analysis; in short: as §4
[21] = Cell cycle arrest in p53 deficient human NH32 cells assessed as accumulation at sub-G0/G1 phase at 0.1 uM after 72 hrs by flow cytometry; in short: as §1
[22] = system: WTK1; assay: Induction of p53 transcriptional activity in human WTK1 cells expressing p53 M237I mutant assessed as p21-Cip1/Waf1 expression at 0.1 uM after 8 hrs by Western blot analysis; in short: as §3

NCCNC(=O)C(F)F
Activity [1]: Not toxic | Activity [2]: inactive

COc1cccc2c1C(=O)c1c(O)c3c(c(O)c1C2=O)C[C@@](O)(C(=O)CO)C[C@@H]3O[C@H]1C[C@H](N)[C@H](O)[C@H](C)O1
Activity [3]: Active | Activity [4]: Active | Activity [5]: Active | Activity [6]: inactive | Activity [7]: Active | Activity [8]: Active | Activity [9]: inactive | Activity [10]: Active | Activity [11]: Active | Activity [12]: Active | Activity [13]: Active | Activity [14]: Active | Activity [15]: inactive | Activity [16]: inactive | Activity [17]: Active | Activity [18]: Active | Activity [19]: Active | Activity [20]: inactive | Activity [21]: inactive | Activity [22]: inactive
